According to ChEMBL document CHEMBL3603756, “Synthesis and apoptotic activity of new pyrazole derivatives in cancer cell lines” (2015):
The source made the active and inactive calls. No cut-off for these calls is given here.

Key:
THP-1 [1] = test: Cytotoxicity against human THP1 cells assessed as cell viability at 12.5 ug/ml incubated for 24 hrs by MTS assay; type: functional; conditions: THP-1, 24 h, read-out: Activity
In short: (§1)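 Cells were held at 37 °C, 5% CO2 in humid air. HEp-2 (5 x 10³/well) and HCT-8 (7 x 10³/well) grew in DMEM + 10% heat-inactivated FBS and got compound (binary dilutions) 24 h after seeding. THP-1 (5 x 10³ cells, RPMI-1640 + 10% FBS) were added directly to the dilutions. Exposure lasted 24 h. MTS (CellTiter 96 AQueous One) read-out was absorbance at 490 nm.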

THP-1 [2] = test: Cytotoxicity against human THP1 cells assessed as cell viability at 25 ug/ml incubated for 24 hrs by MTS assay; type: functional; conditions: THP-1, 24 h, read-out: Activity; in short: as §1
THP-1 [3] = test: Cytotoxicity against human THP1 cells assessed as cell viability at 50 ug/ml incubated for 24 hrs by MTS assay; type: functional; conditions: THP-1, 24 h, read-out: Activity; in short: as §1
[4] = Cytotoxicity against human HCT8 cells assessed as cell viability at 12.5 ug/ml incubated for 24 hrs by MTS assay; type: functional; conditions: HCT-8, 24 h, read-out: Activity; in short: as §1
[5] = Cytotoxicity against human HCT8 cells assessed as cell viability at 25 ug/ml incubated for 24 hrs by MTS assay; type: functional; conditions: HCT-8, 24 h, read-out: Activity; in short: as §1
[6] = Cytotoxicity against human HCT8 cells assessed as cell viability at 50 ug/ml incubated for 24 hrs by MTS assay; type: functional; conditions: HCT-8, 24 h, read-out: Activity; in short: as §1
[7] = Cytotoxicity against human Hep2 cells assessed as cell viability at 12.5 ug/ml incubated for 24 hrs by MTS assay; type: functional; conditions: HEp-2, 24 h, read-out: Activity; in short: as §1
[8] = Cytotoxicity against human Hep2 cells assessed as cell viability at 25 ug/ml incubated for 24 hrs by MTS assay; type: functional; conditions: HEp-2, 24 h, read-out: Activity; in short: as §1
[9] = Cytotoxicity against human Hep2 cells assessed as cell viability at 50 ug/ml incubated for 24 hrs by MTS assay; type: functional; conditions: HEp-2, 24 h, read-out: Activity; in short: as §1
HCT-8 [10] = test: Induction of apoptosis in human HCT8 cells assessed necrosis level at 50 ug/ml incubated for 24 hrs by annexin V-FITC and propidium iodide staining based flow cytometry (reference value: 1.12%); type: functional
HCT-8 [11] = test: Induction of apoptosis in human HCT8 cells assessed early apoptosis level at 50 ug/ml incubated for 24 hrs by annexin V-FITC and propidium iodide staining based flow cytometry (reference value: 0.75%); type: functional
HCT-8 [12] = test: Induction of apoptosis in human HCT8 cells assessed late apoptosis level at 50 ug/ml incubated for 24 hrs by annexin V-FITC and propidium iodide staining based flow cytometry (reference value: 4.8%); type: functional
HCT-8 [13] = test: Induction of apoptosis in human HCT8 cells assessed viable cells level at 50 ug/ml incubated for 24 hrs by annexin V-FITC and propidium iodide staining based flow cytometry (reference value: 93.3%); type: functional
HEp-2 [14] = test: Increase in TRAIL-R2 protein expression in human Hep2 cells at 50 ug/ml incubated for 24 hrs by protein array method; type: functional, cell-based
HEp-2 [15] = test: Increase in TRAIL-R1 protein expression in human Hep2 cells at 50 ug/ml incubated for 24 hrs by protein array method; type: functional, cell-based
HEp-2 [16] = test: Increase in FADD protein expression in human Hep2 cells at 50 ug/ml incubated for 24 hrs by protein array method; type: functional, cell-based
HEp-2 [17] = test: Increase in Fas/TNFRSF6 protein expression in human Hep2 cells at 50 ug/ml incubated for 24 hrs by protein array method; type: functional, cell-based
HEp-2 [18] = test: Increase in caspase-8 levels in human Hep2 cells at 50 ug/ml incubated for 24 hrs by protein array method; type: functional, cell-based
HEp-2 [19] = test: Reduction in pro-caspase-3 levels in human Hep2 cells at 50 ug/ml incubated for 24 hrs by protein array method; type: functional, cell-based
HEp-2 [20] = test: Increase in cleaved-caspase-3 levels in human Hep2 cells at 50 ug/ml incubated for 24 hrs by protein array method; type: functional, cell-based
HEp-2 [21] = test: Reduction in XIAP levels in human Hep2 cells at 50 ug/ml incubated for 24 hrs by protein array method; type: functional, cell-based
HEp-2 [22] = test: Reduction in c-IAP1 levels in human Hep2 cells at 50 ug/ml incubated for 24 hrs by protein array method; type: functional, cell-based
HEp-2 [23] = test: Reduction in c-IAP2 levels in human Hep2 cells at 50 ug/ml incubated for 24 hrs by protein array method; type: functional, cell-based
HEp-2 [24] = test: Reduction in livin protein levels in human Hep2 cells at 50 ug/ml incubated for 24 hrs by protein array method; type: functional, cell-based
HEp-2 [25] = test: Reduction in survivin protein levels in human Hep2 cells at 50 ug/ml incubated for 24 hrs by protein array method; type: functional, cell-based
HEp-2 [26] = test: Reduction in HSP27 protein levels in human Hep2 cells at 50 ug/ml incubated for 24 hrs by protein array method; type: functional, cell-based
HEp-2 [27] = test: Reduction in HSP70 protein levels in human Hep2 cells at 50 ug/ml incubated for 24 hrs by protein array method; type: functional, cell-based
HEp-2 [28] = test: Induction of apoptosis in human Hep2 cells assessed as increase in p53 S15/S46/S392 phosphorylation level at 50 ug/ml incubated for 24 hrs by protein array method; type: functional, cell-based
HEp-2 [29] = test: Induction of cell cycle arrest in human Hep2 cells assessed accumulation at G2/M phase incubated for 24 hrs by propidium iodide staining based flow cytometry; type: functional
HEp-2 [30] = test: Induction of cell cycle arrest in human Hep2 cells assessed accumulation at G0/G1 phase at 10 ug/ml incubated for 24 hrs by propidium iodide staining based flow cytometry (reference value: 74.51%); type: functional
HEp-2 [31] = test: Induction of cell cycle arrest in human Hep2 cells assessed accumulation at G0/G1 phase at 50 ug/ml incubated for 24 hrs by propidium iodide staining based flow cytometry (reference value: 74.51%); type: functional
HEp-2 [32] = test: Induction of cell cycle arrest in human Hep2 cells assessed accumulation at S phase at 10 ug/ml incubated for 24 hrs by propidium iodide staining based flow cytometry (reference value: 21.06%); type: functional
HEp-2 [33] = test: Induction of cell cycle arrest in human Hep2 cells assessed accumulation at S phase at 50 ug/ml incubated for 24 hrs by propidium iodide staining based flow cytometry (reference value: 21.06%); type: functional
HEp-2 [34] = test: Induction of cell cycle arrest in human Hep2 cells assessed accumulation at G2/M phase at 10 ug/ml incubated for 24 hrs by propidium iodide staining based flow cytometry (reference value: 7.82%); type: functional
HEp-2 [35] = test: Induction of cell cycle arrest in human Hep2 cells assessed accumulation at G2/M phase at 50 ug/ml incubated for 24 hrs by propidium iodide staining based flow cytometry (reference value: 7.82%); type: functional
[36] = Reduction in PRKAA1 gene expression in human Hep2 cells at 10 ug/ml incubated for 24 hrs by real-time PCR method; type: functional, cell-based; conditions: HEp-2
In short: (§2)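 HEp-2 cells were treated 24 h at 10 or 50 µg/mL. Total RNA was extracted with Trizol, and 2 µg was reverse-transcribed. 50 ng cDNA went into TaqMan real-time PCR with beta-actin as endogenous control. Relative expression was calculated by the ∆∆CT method. Each experiment was run three times.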

[37] = Reduction in PRKAA2 gene expression in human Hep2 cells at 10 ug/ml incubated for 24 hrs by real-time PCR method; type: functional, cell-based; conditions: HEp-2; in short: as §2
HEp-2 [38] = test: Increase in PRKAA1 gene expression in human Hep2 cells at 50 ug/ml incubated for 24 hrs by real-time PCR method; type: functional, cell-based; in short: as §2
HEp-2 [39] = test: Increase in PRKAA2 gene expression in human Hep2 cells at 50 ug/ml incubated for 24 hrs by real-time PCR method; type: functional, cell-based; in short: as §2
HEp-2 [40] = test: Increase in cyclin B gene expression in human Hep2 cells at 50 ug/ml incubated for 24 hrs by real-time PCR method; type: functional, cell-based; in short: as §2
HEp-2 [41] = test: Increase in cyclin B gene expression in human Hep2 cells at 10 ug/ml incubated for 24 hrs by real-time PCR method; type: functional, cell-based; in short: as §2

## Cn1cc(C(=O)NC(=S)Nc2cccc(Br)c2)cn1
THP-1 [1]
  viability at 12.5 µg/mL: 77%
THP-1 [2]
  viability at 25 µg/mL: 55.8%
THP-1 [3]
  viability at 50 µg/mL: 32%
[4]
  viability at 12.5 µg/mL: 94%
[5]
  viability at 25 µg/mL: 89.8%
[6]
  viability at 50 µg/mL: 78.2%
[7]
  viability at 12.5 µg/mL: 100%
[8]
  viability at 25 µg/mL: 82%
[9]
  viability at 50 µg/mL: 70%
HCT-8 [10]
  Activity: 7.58%
HCT-8 [11]
  Activity: 7.07%
HCT-8 [12]
  Activity: 7.11%
HCT-8 [13]
  Activity: 78.2%
HEp-2 [14]
  Activity: Active
HEp-2 [15]
  Activity: Active
HEp-2 [16]
  Activity: Active
HEp-2 [17]
  Activity: Active
HEp-2 [18]
  Activity: Active
HEp-2 [19]
  Activity: Active
HEp-2 [20]
  Activity: Active
HEp-2 [21]
  Activity: Active
HEp-2 [22]
  Activity: Active
HEp-2 [23]
  Activity: Active
HEp-2 [24]
  Activity: Active
HEp-2 [25]
  Activity: Active
HEp-2 [26]
  Activity: Active
HEp-2 [27]
  Activity: Active
HEp-2 [28]
  Activity: Active
HEp-2 [29]
  Activity: Dose-dependent effect
HEp-2 [30]
  Activity: 66.12%
HEp-2 [31]
  Activity: 15.4%
HEp-2 [32]
  Activity: 20.85%
HEp-2 [33]
  Activity: 34.7%
HEp-2 [34]
  Activity: 18.43%
HEp-2 [35]
  Activity: 52.33%
[36]
  Activity: Active
[37]
  Activity: Active
HEp-2 [38]
  Activity: Active
HEp-2 [39]
  Activity: Active
HEp-2 [40]
  Activity: Active
HEp-2 [41]
  Activity: Active
